Out of some 310,000 compounds screened, about 1,400 (0.45%) were called active.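 How the source made its calls: active means calcium response B-score plate-corrected fluorescence ratio at least 3 library SD, with starting fluorescence B-score inside 5 SD; inactive means the rest.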 The list comes from a sample in which actives are over-represented; it also holds similar structures and randomly drawn compounds.

The target in the experiment is Mas-related G-protein coupled receptor member X1 (Homo sapiens) (UniProt Q96LB2). The experiment can be described thus: agonists of human MrgX1 receptor, primary screen, HEK293 cells, Fluo-4 calcium flux (AID 588627).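 On B-score: B-score of the peak-minus-trough calcium fluorescence change over baseline.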 The settings on record: Fluo-4 calcium fluorescence, agonist mode, at 10 µM; hits give high values. In short, it runs like this: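 Test system: HEK293 cells stably expressing human MrgX1 receptor; amount: 15,000 cells per well; doses: compound delivered in addition one of three; times: overnight plating before 1 h dye loading; detection: Fluo-4 NW calcium-flux fluorescence, kinetic read; read-out basis: B-scored fluorescence response ratio; controls: positive and negative controls per plate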
Mas-related G-protein coupled receptor member X1 (Homo sapiens), sequence (Q96LB2 whole entry, looked up): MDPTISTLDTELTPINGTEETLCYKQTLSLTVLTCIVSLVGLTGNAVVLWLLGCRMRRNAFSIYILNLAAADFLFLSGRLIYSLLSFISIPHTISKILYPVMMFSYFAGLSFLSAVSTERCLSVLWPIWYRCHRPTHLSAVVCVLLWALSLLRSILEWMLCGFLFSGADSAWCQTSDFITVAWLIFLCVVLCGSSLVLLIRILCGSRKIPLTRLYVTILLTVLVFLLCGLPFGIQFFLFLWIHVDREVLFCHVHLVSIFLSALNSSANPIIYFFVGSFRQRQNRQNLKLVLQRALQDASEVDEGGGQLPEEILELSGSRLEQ
Take `O=C1NC(=O)N(Cc2ccco2)C(=O)/C1=C\c1ccc(-c2ccc(F)cc2)o1`: the B-score is 28.4 (active).

Consider `CCCCC(=O)N/N=C/c1c(O)n(CC)c(=S)n(CC)c1=O`, for which the B-score was 66 (active).

Consider `Cc1cc(/C=C2/C(=O)NC(=O)N(Cc3ccco3)C2=O)c(C)n1-c1ccc(C(=O)O)cc1`, for which the B-score entry is “inactive”.

`Cc1ccc2c(c1)=C/C(=C\c1c(O)[nH]c(=O)[nH]c1=O)C(=O)N=2`: the B-score result was “inactive”.

Regarding `CC1=C(C(=O)Nc2ccccc2)S(=O)(=O)CCO1`, the B-score result is “inactive”.

For the molecule `O=C1NC(=O)N(Cc2ccco2)C(=O)/C1=C\c1cccn1CCOc1ccccc1`, the B-score entry was “inactive”.

For the molecule `CCCCC(=O)N/N=C/c1c(O)n(-c2ccccc2)c(=O)[nH]c1=O`, the B-score entry is “inactive”.

On to `COc1ccc2c(c1)[C@]13CCCCC1C(C2)N(C)CC3` (stereo not given in full), for which the B-score result is “inactive”.

`CCCCC(=O)N/N=C/c1c(O)n(CCC2=CCCCC2)c(=O)[nH]c1=O`: the B-score result is “inactive”.

For the molecule `CCN(N=Nc1nonc1OC)c1nonc1OC`, the B-score entry was “inactive”.

(Values after PubChem BioAssay AID588627 (Johns Hopkins Ion Channel Center, 2011).)
